# Reference: ChEMBL document CHEMBL4257442, “An insight into tetrahydro-β-carboline-tetrazole hybrids: synthesis and bioevaluation as potent antileishmanial agents” (Medchemcomm, 2017)
# Key:
# [1] = Cytotoxicity against mouse J774A.1 cells after 2 hrs by MTT assay; format: cell-based, J774.A1
# Summary of the method: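 Mouse macrophage J-774A.1 cells obtained from NCCS, Pune, were used for the in vitro cytotoxicity assay. CC50 is the average of three independent assays, expressed as average ± standard error.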
# [2] = Selectivity index, ratio of CC50 for mouse J774A.1 cells to IC50 for Leishmania donovani MHOM/IN/80/Dd8 amastigote forms infected in mouse J774A.1 cells; format: toxicity, cell-based; details: read-out: Ratio CC50/IC50
# Summary of the method: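 SI was calculated as the cytotoxicity CC50 in J-774A.1 cells divided by the anti-amastigote IC50. The amastigote assay used murine macrophages expressing a firefly luciferase reporter, infected with intracellular L. donovani. Each IC50 and CC50 is the average of three independent assays.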
# Leishmania donovani [3] = assay: Antileishmanial activity against Leishmania donovani MHOM/IN/80/Dd8 amastigotes infected in golden hamsters assessed as inhibition of splenic parasite burden at 30 mg/kg, po for 5 consecutive days initiated after 2 days of biopsy and measured on day 7 post last dose by Giemsa staining-based assay relative to control; format: functional; details: MHOM/IN/80/Dd8, po
# Leishmania donovani [4] = assay: Antileishmanial activity against Leishmania donovani MHOM/IN/80/Dd8 promastigotes harboring luciferase reporter gene after 72 hrs by Steady-Glo luminescence assay; format: functional, organism-based; details: MHOM/IN/80/Dd8, 72 h
# Summary of the method: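 Extracellular promastigotes of the L. donovani WHO reference strain MHOM/IN/80/Dd8. IC50 is the concentration giving 50% inhibition of parasite growth. Values are the average of three independent assays, given as average ± standard error.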
# Leishmania donovani [5] = assay: Antileishmanial activity against Leishmania donovani MHOM/IN/80/Dd8 amastigotes harboring luciferase reporter gene infected in mouse J774A.1 cells after 72 hrs by Steady-Glo luminescence assay; format: functional, organism-based; details: MHOM/IN/80/Dd8, J774.A1, 72 h
# Summary of the method: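 Intracellular L. donovani amastigotes in murine macrophages, with firefly luciferase reporter expression. IC50 is the concentration giving 50% inhibition of parasite growth. Values are the average of three independent assays, given as average ± standard error.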
# Leishmania donovani [6] = assay: Antileishmanial activity against Leishmania donovani MHOM/IN/80/Dd8 amastigotes infected in golden hamsters assessed as inhibition of splenic parasite burden at 50 mg/kg, ip for 5 consecutive days initiated after 2 days of biopsy and measured on day 7 post last dose by Giemsa staining-based assay relative to control; format: functional; details: MHOM/IN/80/Dd8, ip
# Summary of the method: (§1)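 Golden hamster model infected with L. donovani. Treatment was 50 mg kg–1 given intraperitoneally for 5 consecutive days. Read-out was % inhibition of splenic parasite burden.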
# Leishmania donovani [7] = assay: Antileishmanial activity against Leishmania donovani MHOM/IN/80/Dd8 amastigotes infected in golden hamsters assessed as inhibition of splenic parasite burden at 50 mg/kg, ip for 5 consecutive days initiated after 2 days of biopsy and measured on day 28 post last dose by Giemsa staining-based assay relative to control; format: functional; details: MHOM/IN/80/Dd8, ip; summary of the method: as §1
# Leishmania donovani [8] = assay: Antileishmanial activity against Leishmania donovani MHOM/IN/80/Dd8 amastigotes infected in golden hamsters assessed as inhibition of splenic parasite burden at 100 mg/kg, po for 5 consecutive days initiated after 2 days of biopsy and measured on day 7 post last dose by Giemsa staining-based assay relative to control; format: functional; details: MHOM/IN/80/Dd8, po
# Leishmania donovani [9] = assay: Antileishmanial activity against Leishmania donovani MHOM/IN/80/Dd8 amastigotes infected in golden hamsters assessed as inhibition of splenic parasite burden at 100 mg/kg, po for 5 consecutive days initiated after 2 days of biopsy and measured on day 28 post last dose by Giemsa staining-based assay relative to control; format: functional; details: MHOM/IN/80/Dd8, po
# [10] = Cmax in golden Syrian hamster at 50 mg/kg, po measured up to 24 hrs by LC-MS/MS analysis; format: ADME, organism-based, Mesocricetus auratus; parameters: dose 50 mg/kg, route oral; details: in vivo
# Summary of the method: (§2)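 Single oral 50 mg kg–1 dose given to golden Syrian hamsters (n = 5). Compound quantified in serum over time up to 24 h by validated LC-MS/MS with electrospray ionization. Parameters came from non-compartmental analysis of the mean serum concentration–time profile and are reported as mean ± SEM of five animals.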
# [11] = Tmax in golden Syrian hamster at 50 mg/kg, po measured up to 24 hrs by LC-MS/MS analysis; format: ADME, organism-based, Mesocricetus auratus; details: in vivo; summary of the method: as §2
# [12] = AUClast in golden Syrian hamster at 50 mg/kg, po measured up to 24 hrs by LC-MS/MS analysis; format: ADME, organism-based, Mesocricetus auratus; parameters: time < 24 hr, dose 50 mg/kg, route oral; details: in vivo; summary of the method: as §2
# [13] = MRT in golden Syrian hamster at 50 mg/kg, po measured up to 24 hrs by LC-MS/MS analysis; format: ADME, organism-based, Mesocricetus auratus; details: in vivo; summary of the method: as §2
# [14] = Apparent oral clearance in golden Syrian hamster at 50 mg/kg measured up to 24 hrs by LC-MS/MS analysis; format: ADME, organism-based, Mesocricetus auratus; details: in vivo; summary of the method: as §2
# [15] = Apparent oral volume of distribution in golden Syrian hamster at 50 mg/kg measured up to 24 hrs by LC-MS/MS analysis; format: ADME, organism-based, Mesocricetus auratus; details: in vivo; summary of the method: as §2
Compound,CC50 at 2 h [1] [µM],selectivity ratio [2],IC50 (Leishmania donovani [4]) [µM],IC50 (Leishmania donovani [5]) [µM],also measured
CCCCCCCCCCCCCCCCOP(=O)([O-])OCC[N+](C)(C)C [MILTEFOSINE],12.4,1.48,–,–,inhibition in vivo at 30 mg/kg (Leishmania donovani [3]): 98.1%
CC(C)(C)n1nnnc1C(c1ccc(C#N)cc1)N1CCc2c([nH]c3ccccc23)C1 (configuration not stated),150,9,2.82,16.4,–
CC(C)(C)n1nnnc1C(c1cccc([N+](=O)[O-])c1)N1CCc2c([nH]c3ccccc23)C1 (configuration not stated),150,39,4.91,3.86,inhibition in vivo at 50 mg/kg (Leishmania donovani [6]): 4.83%; inhibition in vivo at 50 mg/kg (Leishmania donovani [7]): 2.92%
COc1ccc(C(c2nnnn2C(C)(C)C)N2CCc3c([nH]c4ccccc34)C2)cc1 (configuration not stated),42,10,1.14,4.32,–
Brc1ccc(C(c2nnnn2C2CCCCC2)N2CCc3c([nH]c4ccccc34)C2)cc1 (configuration not stated),–,–,16.5,≥ 50,–
CC(C)(C)n1nnnc1C(c1ccc(Cl)cc1)N1CCc2c([nH]c3ccccc23)C1 (configuration not stated),37,2,3.45,14.2,–
O=[N+]([O-])c1ccc(C(c2nnnn2C2CCCCC2)N2CCc3c([nH]c4ccccc34)C2)cc1 (configuration not stated),–,–,31,≥ 50,–
CC(C)(C)n1nnnc1C(c1ccc([N+](=O)[O-])cc1)N1CCc2c([nH]c3ccccc23)C1 (configuration not stated),140,37,0.59,3.78,inhibition in vivo at 50 mg/kg (Leishmania donovani [6]): 20.4%; inhibition in vivo at 50 mg/kg (Leishmania donovani [7]): 19.6%
CC(C)(C)n1nnnc1C(c1ccc(F)cc1)N1CCc2c([nH]c3ccccc23)C1 (configuration not stated),48.8,3,2.71,17.5,–
CC(C)(C)n1nnnc1C(c1ccccc1)N1CCc2c([nH]c3ccccc23)C1 (configuration not stated),146,27,4.07,5.41,inhibition in vivo at 50 mg/kg (Leishmania donovani [6]): 4.05%; inhibition in vivo at 50 mg/kg (Leishmania donovani [7]): 3.79%
COc1cc(C(c2nnnn2C(C)(C)C)N2CCc3c([nH]c4ccccc34)C2)cc(OC)c1OC (configuration not stated),–,–,23.5,≥ 50,–
COc1ccc(C(c2nnnn2C(C)(C)C)N2CCc3c([nH]c4ccccc34)C2)cc1OC (configuration not stated),138,8,5.71,16,–
COc1ccc(C(c2nnnn2C2CCCCC2)N2CCc3c([nH]c4ccccc34)C2)cc1 (configuration not stated),–,–,20.4,≥ 50,–
COc1ccc(C(c2nnnn2C2CCCCC2)N2CCc3c([nH]c4ccccc34)C2)cc1OC (configuration not stated),41.9,13,1.2,3.31,–
CC(C)c1ccc(C(c2nnnn2C(C)(C)C)N2CCc3c([nH]c4ccccc34)C2)cc1 (configuration not stated),130,7,3.56,17.6,–
N#Cc1ccc(C(c2nnnn2C2CCCCC2)N2CCc3c([nH]c4ccccc34)C2)cc1 (configuration not stated),–,–,≥ 100,≥ 50,–
Clc1ccccc1C(c1nnnn1C1CCCCC1)N1CCc2c([nH]c3ccccc23)C1 (configuration not stated),–,–,≥ 100,≥ 50,–
CC(C)(C)n1nnnc1C(c1ccc(Br)cc1)N1CCc2c([nH]c3ccccc23)C1 (configuration not stated),144,38,1.58,3.77,inhibition in vivo at 50 mg/kg (Leishmania donovani [6]): 33.7%; inhibition in vivo at 50 mg/kg (Leishmania donovani [7]): 53.1%
COc1cc(C(c2nnnn2C2CCCCC2)N2CCc3c([nH]c4ccccc34)C2)cc(OC)c1OC (configuration not stated),36,23,2.81,1.57,inhibition in vivo at 50 mg/kg (Leishmania donovani [6]): 75%; inhibition in vivo at 50 mg/kg (Leishmania donovani [7]): 88.9%; inhibition in vivo at 100 mg/kg (Leishmania donovani [8]): 50.9%; inhibition in vivo at 100 mg/kg (Leishmania donovani [9]): 77.5%; Cmax [10]: 0.0762 to 0.0835 µg/mL; Tmax [11]: 1.6 to 8 h; AUC(0-t) at 24 h [12]: 0.845 µg·h/mL; MRT [13]: 10.2 h; CL/F [14]: 43.2 L/h/kg; Vd/F [15]: 652 L/kg
Clc1ccc(C(c2nnnn2C2CCCCC2)N2CCc3c([nH]c4ccccc34)C2)cc1 (configuration not stated),35.5,17,2.89,2.08,–
Fc1ccc(C(c2nnnn2C2CCCCC2)N2CCc3c([nH]c4ccccc34)C2)cc1 (configuration not stated),–,–,14.5,≥ 25,–
